Data reported in ChEMBL document CHEMBL1124917 (1990).

Legend:
Assay type in all cases: functional, Mus musculus
P388 [1] = experiment: Average weight change of mice was determined on day 6 after intraperitoneal injection on day 1 at a dose of 100 mg/kg following intraperitoneal implant of P388 leukemia cells in CDF1 mice
Outline: (§1)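 Female CDF₁ mice (16–20 g), six per dose, implanted ip with 10⁶ P388 cells kept as ascites in DBA/2 mice. Single ip dose of freshly prepared aqueous solution 1 day post-implant. Body weight change averaged per dose group, read on day 6, in grams.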

P388 [2] = experiment: Average weight change of mice was determined on day 6 after intraperitoneal injection on day 1 at a dose of 200 mg/kg following intraperitoneal implant of P388 leukemia cells in CDF1 mice; outline: as §1
P388 [3] = experiment: Antitumor activity was determined after intraperitoneal injection on day 1 at a dose of 100 mg/kg following intraperitoneal implant of P388 leukemia cells in CDF1 mice
Outline: (§2)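 P388 leukemia carried as ascites in DBA/2 mice; 10⁶ cells implanted ip into female CDF₁ mice (16–20 g), six per dose, 10 as untreated leukemia controls. Single ip dose of freshly prepared aqueous solution 1 day after implant. Daily observation for 30 days; activity taken as median survival time, treated vs untreated groups (% T/C).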

P388 [4] = experiment: Antitumor activity was determined after intraperitoneal injection on day 1 at a dose of 200 mg/kg following intraperitoneal implant of P388 leukemia cells in CDF1 mice; outline: as §2
[5] = Average weight change of mice was determined on day 6 after intraperitoneal injection on day 1 at a dose of 256 mg/kg following intraperitoneal implant of P388 leukemia cells in CDF1 mice; outline: as §1
P388 [6] = experiment: Antitumor activity was determined after intraperitoneal injection on day 1 at a dose of 256 mg/kg following intraperitoneal implant of P388 leukemia cells in CDF1 mice; outline: as §2
P388 [7] = experiment: Antitumor activity was determined after intraperitoneal injection on day 1 at a dose of 64 mg/kg following intraperitoneal implant of P388 leukemia cells in CDF1 mice; outline: as §2
P388 [8] = experiment: Antitumor activity was determined after intraperitoneal injection on day 1 at a dose of 128 mg/kg following intraperitoneal implant of P388 leukemia cells in CDF1 mice; outline: as §2
P388 [9] = experiment: Antitumor activity which was determined after intraperitoneal injection on day 1 at a dose of 32 mg/kg following intraperitoneal implant of P388 leukemia cells in CDF1 mice; outline: as §2
P388 [10] = experiment: Average weight change of mice was determined on day 6 after intraperitoneal injection on day 1 at a dose of 128 mg/kg following intraperitoneal implant of P388 leukemia cells in CDF1 mice; outline: as §1
P388 [11] = experiment: Average weight change of mice was determined on day 6 after intraperitoneal injection on day 1 at a dose of 64 mg/kg following intraperitoneal implant of P388 leukemia cells in CDF1 mice; outline: as §1
P388 [12] = experiment: Average weight change of mice was determined on day 6 after intraperitoneal injection on day 1 at a dose of 32 mg/kg following intraperitoneal implant of P388 leukemia cells in CDF1 mice; outline: as §1
P388 [13] = experiment: Average weight change of mice was determined on day 6 after intraperitoneal injection on day 1 at a dose of 400 mg/kg following intraperitoneal implant of P388 leukemia cells in CDF1 mice; outline: as §1
P388 [14] = experiment: Antitumor activity was determined after intraperitoneal injection on day 1 at a dose of 400 mg/kg following intraperitoneal implant of P388 leukemia cells in CDF1 mice; outline: as §2
P388 [15] = experiment: Antitumor activity was determined after intraperitoneal injection on day 1 at a dose of 50 mg/kg following intraperitoneal implant of P388 leukemia cells in CDF1 mice; outline: as §2
P388 [16] = experiment: Average weight change of mice was determined on day 6 after intraperitoneal injection on day 1 at a dose of 50 mg/kg following intraperitoneal implant of P388 leukemia cells in CDF1 mice; outline: as §1

Row | SMILES | AWC (P388 [1]) [g] | AWC (P388 [2]) [g] | T/C (P388 [3]) [%] | T/C (P388 [4]) [%] | AWC [5] [g] | T/C (P388 [6]) [%] | T/C (P388 [7]) [%] | T/C (P388 [8]) [%] | AWC (P388 [10]) [g] | AWC (P388 [11]) [g] | further results
1 | CCOP(=O)(N1CC1(C)C)N1CC1(C)C (stereo not given) | -2.6 | -5.2 | 289 | 433 | – | – | – | – | – | – | –
2 | CC(=O)OC[C@H]1O[C@@H](n2cc(C)c(=O)[nH]c2=O)C[C@@H]1OC(=O)NP(=O)(N1CC1(C)C)N1CC1(C)C (stereo not given in full) | – | – | – | – | -0.5 | 125 | – | – | – | – | –
3 | Cc1cn(C2CC(O)C(CNP(=O)(N3CC3(C)C)N3CC3(C)C)O2)c(=O)[nH]c1=O (stereo not given) | – | – | – | – | -0.7 | 156 | 150 | 150 | -0.8 | -0.4 | T/C (P388 [9]): 131%; AWC (P388 [12]): -0.7 g
4 | CCOC(=O)NP(=O)(N1CC1(C)C)N1CC1(C)C (stereo not given) [METUREDEPA] | -0.4 | -0.2 | 181 | 231 | – | – | – | – | – | – | AWC (P388 [13]): -1.3 g; T/C (P388 [14]): 244%; T/C (P388 [15]): 163%; AWC (P388 [16]): -0.7 g
5 | CC1(C)CN1P(=O)(Nc1ccccc1)N1CC1(C)C (stereo not given) [PHOSPHINIC ANILIDE DERIVATE] | – | – | – | – | -0.8 | 169 | 144 | 138 | -0.7 | -1.3 | –
6 | CC(=O)O[C@H]1C[C@H](n2cc(C)c(=O)[nH]c2=O)O[C@@H]1COC(=O)NP(=O)(N1CC1(C)C)N1CC1(C)C (stereo not given in full) | – | – | – | – | -1.3 | 113 | – | – | – | – | –
